Results as given in ChEMBL document CHEMBL2375244 (J Med Chem, 2013).
Activity calls are given as the source filed them. The calls are words filed in the database; no cut-off is given here.

Key:
SK-ES1 = experiment: Cytotoxicity against human SK-ES-1 cells after 72 hrs by resazurin/resorufin-based fluorescence assay; type: functional, cell-based; settings: SK-ES1, 72 h
T47D = experiment: Cytotoxicity against human T47D cells after 72 hrs by resazurin/resorufin-based fluorescence assay; type: functional, cell-based
[1] = Cytotoxicity against human NCI-H929 cells after 72 hrs by resazurin/resorufin-based fluorescence assay; type: functional, cell-based; settings: NCI-H929, 72 h
[2] = target: Dual specificity tyrosine-phosphorylation-regulated kinase 1A (Homo sapiens) (UniProt Q13627); experiment: Inhibition of human DYRK1A at 0.1 uM incubated for 15 mins prior to substrate addition measured after 90 mins by P33-radiolabeled assay relative to control
[3] = target: Glycogen synthase kinase-3 beta (Homo sapiens, UniProt P49841); experiment: Inhibition of human GSK3beta at 0.1 uM incubated for 15 mins prior to substrate addition measured after 90 mins by P33-radiolabeled assay relative to control
[4] = target: T1, Cyclin-dependent kinase 5/CDK5 activator 1 (Homo sapiens) (UniProt Q00535+Q15078); experiment: Inhibition of human CDK5/P35 at 0.1 uM incubated for 15 mins prior to substrate addition measured after 90 mins by P33-radiolabeled assay relative to control; type: protein-complex assay
T1 sequence (Q00535 whole entry): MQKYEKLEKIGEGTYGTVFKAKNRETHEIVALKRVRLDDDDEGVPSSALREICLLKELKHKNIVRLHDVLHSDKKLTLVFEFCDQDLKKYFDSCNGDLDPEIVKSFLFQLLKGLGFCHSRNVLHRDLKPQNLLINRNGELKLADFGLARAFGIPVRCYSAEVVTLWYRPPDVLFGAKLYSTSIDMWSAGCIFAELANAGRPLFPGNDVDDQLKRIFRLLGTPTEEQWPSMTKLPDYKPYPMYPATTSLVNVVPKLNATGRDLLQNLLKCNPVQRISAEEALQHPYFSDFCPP
T1 sequence (Q15078 99-307 partner limits assumed): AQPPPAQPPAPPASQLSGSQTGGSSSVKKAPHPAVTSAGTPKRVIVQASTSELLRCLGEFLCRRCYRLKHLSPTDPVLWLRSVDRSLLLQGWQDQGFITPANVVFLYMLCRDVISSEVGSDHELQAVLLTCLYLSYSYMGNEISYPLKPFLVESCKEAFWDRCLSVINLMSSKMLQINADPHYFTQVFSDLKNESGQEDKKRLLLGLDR

[5] = target: Cyclin-dependent kinase 4/cyclin D1 (Homo sapiens, UniProt P11802); experiment: Inhibition of CDK4/Cyclin D1 (unknown origin)-mediated phosphorylation of peptide substrate incubated for 15 mins prior to substrate addition measured after 90 mins by P33-radiolabeled assay; type: protein-complex assay
[6] = target: CDK2/Cyclin A2 (Homo sapiens) (UniProt P24941+P20248); experiment: Inhibition of human CDK2/Cyclin A at 0.1 uM incubated for 15 mins prior to substrate addition measured after 90 mins by P33-radiolabeled assay relative to control; type: protein-complex assay
MDA-MB-231 = experiment: Cytotoxicity against human MDA-MB-231 cells after 72 hrs by resazurin/resorufin-based fluorescence assay; type: functional, cell-based; settings: MDA-MB-231, 72 h
[7] = target: Glycogen synthase kinase-3 alpha (Homo sapiens) (UniProt P49840); experiment: Inhibition of human GSK3alpha at 0.1 uM incubated for 15 mins prior to substrate addition measured after 90 mins by P33-radiolabeled assay relative to control
Sequence of Glycogen synthase kinase-3 alpha (Homo sapiens) (P49840 2-483 limits assumed): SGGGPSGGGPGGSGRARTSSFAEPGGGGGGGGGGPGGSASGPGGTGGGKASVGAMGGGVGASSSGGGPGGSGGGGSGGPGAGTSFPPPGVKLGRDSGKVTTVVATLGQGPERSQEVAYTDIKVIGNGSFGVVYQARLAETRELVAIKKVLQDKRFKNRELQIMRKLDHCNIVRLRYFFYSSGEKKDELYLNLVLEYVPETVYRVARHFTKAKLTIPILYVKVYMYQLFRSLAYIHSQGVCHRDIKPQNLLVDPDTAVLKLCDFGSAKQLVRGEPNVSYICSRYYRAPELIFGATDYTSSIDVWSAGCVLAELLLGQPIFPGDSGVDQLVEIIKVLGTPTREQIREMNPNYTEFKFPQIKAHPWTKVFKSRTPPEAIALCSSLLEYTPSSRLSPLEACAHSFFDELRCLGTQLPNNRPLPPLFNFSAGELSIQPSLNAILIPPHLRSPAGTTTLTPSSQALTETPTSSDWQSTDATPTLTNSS

[8] = Cytotoxicity against mouse GC-1 cells after 72 hrs by MTT assay; type: functional, cell-based; settings: GC-1, 72 h
Method in brief: (§1)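 Cells kept in RPMI or DMEM with 10% FBS at 37 °C, 5% CO₂ and allowed to attach overnight; 72 h with increasing inhibitor concentrations; then 1 mg/mL MTT for 3 h, DMSO solubilisation, OD read at 540 nm. Testis lines had culture conditions adapted to them. Dose-response in triplicate, 9 concentrations between 0.02 and 100 μM, averaged.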

[9] = target: CDK4/Cyclin D3 (Homo sapiens) (UniProt P11802+P30281); experiment: Inhibition of human CDK4/Cyclin D3 at 0.1 uM incubated for 15 mins prior to substrate addition measured after 90 mins by P33-radiolabeled assay relative to control; type: protein-complex assay
CDK9/Cyclin K = CDK9/Cyclin K (Homo sapiens, UniProt P50750); experiment: Inhibition of CDK9/Cyclin K (unknown origin)-mediated phosphorylation of peptide substrate incubated for 15 mins prior to substrate addition measured after 90 mins by P33-radiolabeled assay; type: protein-complex assay
Sequence of CDK9/Cyclin K (P50750 whole entry): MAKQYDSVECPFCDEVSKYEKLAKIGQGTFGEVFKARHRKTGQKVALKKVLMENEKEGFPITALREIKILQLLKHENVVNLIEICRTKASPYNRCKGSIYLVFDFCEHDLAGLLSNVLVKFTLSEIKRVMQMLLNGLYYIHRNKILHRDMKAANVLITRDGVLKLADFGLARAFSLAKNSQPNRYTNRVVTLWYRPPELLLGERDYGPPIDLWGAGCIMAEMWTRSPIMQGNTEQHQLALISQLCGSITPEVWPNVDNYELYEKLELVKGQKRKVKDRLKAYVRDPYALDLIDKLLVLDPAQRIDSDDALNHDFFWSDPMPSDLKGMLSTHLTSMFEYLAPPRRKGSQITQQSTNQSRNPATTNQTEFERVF
Sequence of CDK9/Cyclin K (O75909 whole entry, further chain): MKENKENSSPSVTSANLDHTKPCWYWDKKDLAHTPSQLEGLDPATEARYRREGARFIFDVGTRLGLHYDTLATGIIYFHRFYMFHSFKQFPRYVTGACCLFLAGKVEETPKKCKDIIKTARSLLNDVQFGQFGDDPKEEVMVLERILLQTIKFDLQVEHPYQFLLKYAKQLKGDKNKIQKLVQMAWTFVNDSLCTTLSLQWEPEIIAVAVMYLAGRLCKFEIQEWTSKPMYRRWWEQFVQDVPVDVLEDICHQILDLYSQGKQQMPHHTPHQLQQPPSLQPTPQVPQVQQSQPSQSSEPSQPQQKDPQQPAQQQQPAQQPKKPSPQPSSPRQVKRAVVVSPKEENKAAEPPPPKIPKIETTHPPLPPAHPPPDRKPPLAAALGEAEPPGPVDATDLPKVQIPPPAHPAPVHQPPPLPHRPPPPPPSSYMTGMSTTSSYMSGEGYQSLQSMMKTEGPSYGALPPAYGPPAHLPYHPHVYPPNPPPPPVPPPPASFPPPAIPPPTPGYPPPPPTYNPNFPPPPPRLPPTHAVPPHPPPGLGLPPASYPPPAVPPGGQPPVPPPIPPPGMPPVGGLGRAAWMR
Method in brief: (§2)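 Radiometric (P33) kinase assay run by a contract lab on CDK–cyclin complexes. Inhibitor tested in duplicate at 0.05 nM to 1000 nM with ATP at 10 μM. […] For the in-house assays, IC50 was obtained by Hill-equation fitting.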

U-266 = experiment: Cytotoxicity against human U266 cells after 72 hrs by resazurin/resorufin-based fluorescence assay; type: functional, cell-based; settings: U-266, 72 h
CDK2/Cyclin A1 = CDK2/Cyclin A1 (Homo sapiens, UniProt P24941); experiment: Inhibition of CDK2/Cyclin A1 (unknown origin)-mediated phosphorylation of peptide substrate incubated for 15 mins prior to substrate addition measured after 90 mins by P33-radiolabeled assay; type: protein-complex assay
[10] = Cytotoxicity against human MDA-MB-436 cells after 72 hrs by resazurin/resorufin-based fluorescence assay; type: functional, cell-based; settings: MDA-MB-436, 72 h
[11] = target: Cyclin-dependent kinase 7/ cyclin H (Homo sapiens, UniProt P50613); experiment: Inhibition of CDK7/Cyclin H (unknown origin)-mediated phosphorylation of peptide substrate incubated for 15 mins prior to substrate addition measured after 90 mins by P33-radiolabeled assay; type: protein-complex assay
[12] = target: Dual specificity protein kinase CLK2 (Homo sapiens) (UniProt P49760); experiment: Inhibition of human CLK2 at 0.1 uM incubated for 15 mins prior to substrate addition measured after 90 mins by P33-radiolabeled assay relative to control
[13] = target: T1, Cyclin-dependent kinase 5/CDK5 activator 1 (Homo sapiens); experiment: Inhibition of human CDK5/P25 at 0.1 uM incubated for 15 mins prior to substrate addition measured after 90 mins by P33-radiolabeled assay relative to control; type: protein-complex assay
[14] = target: Cyclin-dependent kinase 1/cyclin B1 (Homo sapiens) (UniProt P06493+P14635); experiment: Inhibition of human CDK1/Cyclin B at 0.1 uM incubated for 15 mins prior to substrate addition measured after 90 mins by P33-radiolabeled assay relative to control; type: protein-complex assay
Sequence of Cyclin-dependent kinase 1/cyclin B1 (Homo sapiens) (P06493 whole entry, looked up): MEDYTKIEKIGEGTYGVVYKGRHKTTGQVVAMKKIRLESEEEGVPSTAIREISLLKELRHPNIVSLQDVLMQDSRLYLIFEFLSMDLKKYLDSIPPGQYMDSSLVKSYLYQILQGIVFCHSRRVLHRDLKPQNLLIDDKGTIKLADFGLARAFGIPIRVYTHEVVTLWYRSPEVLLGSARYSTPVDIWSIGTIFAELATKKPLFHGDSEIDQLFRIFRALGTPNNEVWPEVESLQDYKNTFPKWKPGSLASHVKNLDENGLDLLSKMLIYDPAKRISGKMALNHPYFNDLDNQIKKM
Sequence of Cyclin-dependent kinase 1/cyclin B1 (Homo sapiens) (P14635 whole entry, looked up): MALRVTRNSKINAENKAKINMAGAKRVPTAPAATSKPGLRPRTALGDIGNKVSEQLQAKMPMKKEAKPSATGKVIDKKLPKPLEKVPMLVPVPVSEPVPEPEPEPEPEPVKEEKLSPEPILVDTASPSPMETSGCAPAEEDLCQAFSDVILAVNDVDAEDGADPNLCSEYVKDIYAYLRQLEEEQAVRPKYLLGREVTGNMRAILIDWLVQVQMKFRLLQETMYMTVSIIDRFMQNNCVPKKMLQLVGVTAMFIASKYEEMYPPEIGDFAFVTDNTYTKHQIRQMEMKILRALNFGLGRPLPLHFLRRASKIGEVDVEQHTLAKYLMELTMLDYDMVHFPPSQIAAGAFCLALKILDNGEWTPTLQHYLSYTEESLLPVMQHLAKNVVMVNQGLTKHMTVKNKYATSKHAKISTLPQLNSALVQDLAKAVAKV

CDK3/Cyclin E = CDK3/Cyclin E (Homo sapiens, UniProt Q00526); experiment: Inhibition of CDK3/Cyclin E (unknown origin)-mediated phosphorylation of peptide substrate incubated for 15 mins prior to substrate addition measured after 90 mins by P33-radiolabeled assay; type: protein-complex assay
[15] = target: CDK1/Cyclin E (Homo sapiens) (UniProt P06493+P24864); experiment: Inhibition of human CDK1/Cyclin E at 0.1 uM incubated for 15 mins prior to substrate addition measured after 90 mins by P33-radiolabeled assay relative to control; type: protein-complex assay
Sequence of CDK1/Cyclin E (Homo sapiens) (P06493 whole entry, looked up): as the sequence (P06493 whole entry, looked up) above
Sequence of CDK1/Cyclin E (Homo sapiens) (P24864 whole entry, looked up): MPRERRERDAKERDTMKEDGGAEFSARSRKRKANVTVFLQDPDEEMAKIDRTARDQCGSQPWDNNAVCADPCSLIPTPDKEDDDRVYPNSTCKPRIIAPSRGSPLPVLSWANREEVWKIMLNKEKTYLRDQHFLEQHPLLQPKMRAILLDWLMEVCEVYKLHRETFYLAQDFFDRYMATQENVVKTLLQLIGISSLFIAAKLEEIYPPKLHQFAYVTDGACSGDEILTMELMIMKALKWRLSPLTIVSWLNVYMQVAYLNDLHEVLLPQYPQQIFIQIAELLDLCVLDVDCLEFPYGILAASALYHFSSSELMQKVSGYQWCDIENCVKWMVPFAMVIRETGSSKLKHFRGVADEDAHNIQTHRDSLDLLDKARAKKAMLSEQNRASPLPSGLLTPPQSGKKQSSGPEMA

[16] = Cytotoxicity against mouse GC-2 cells after 72 hrs by MTT assay; type: functional, cell-based; settings: GC-2, 72 h; method in brief: as §1
CDK2/Cyclin A2 = CDK2/Cyclin A2 (Homo sapiens, UniProt P24941); experiment: Inhibition of human CDK2/Cyclin A2 using PKTPKKAKKL as substrate by P33-radiolabeled assay; type: protein-complex assay; method in brief: as §2
SK-UT-1 = experiment: Cytotoxicity against human SK-UT-1 cells after 72 hrs by resazurin/resorufin-based fluorescence assay; type: functional, cell-based; settings: SK-UT-1, 72 h
SW872 = experiment: Cytotoxicity against human SW872 cells after 72 hrs by resazurin/resorufin-based fluorescence assay; type: functional, cell-based; settings: SW872, 72 h
[17] = target: CDK1/Cyclin A (Homo sapiens) (UniProt P06493+P20248); experiment: Inhibition of human CDK1/Cyclin A at 0.1 uM incubated for 15 mins prior to substrate addition measured after 90 mins by P33-radiolabeled assay relative to control; type: protein-complex assay
Sequence of CDK1/Cyclin A (Homo sapiens) (P06493 whole entry, looked up): as the sequence (P06493 whole entry, looked up) above
Sequence of CDK1/Cyclin A (Homo sapiens) (P20248 whole entry, looked up): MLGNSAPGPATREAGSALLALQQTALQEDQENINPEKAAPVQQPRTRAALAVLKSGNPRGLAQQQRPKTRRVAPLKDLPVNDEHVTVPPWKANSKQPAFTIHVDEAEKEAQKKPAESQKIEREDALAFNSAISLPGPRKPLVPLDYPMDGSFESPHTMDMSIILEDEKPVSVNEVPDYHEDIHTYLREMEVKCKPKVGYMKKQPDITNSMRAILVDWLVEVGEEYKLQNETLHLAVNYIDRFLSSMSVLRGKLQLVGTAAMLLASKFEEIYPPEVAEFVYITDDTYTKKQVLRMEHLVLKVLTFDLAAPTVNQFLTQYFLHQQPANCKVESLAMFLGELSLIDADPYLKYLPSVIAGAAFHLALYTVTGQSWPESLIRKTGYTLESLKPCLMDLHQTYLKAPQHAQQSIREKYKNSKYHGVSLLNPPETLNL

CDK6/cyclin D1 = CDK6/cyclin D1 (Homo sapiens, UniProt Q00534); experiment: Inhibition of CDK6/Cyclin D1 (unknown origin)-mediated phosphorylation of peptide substrate incubated for 15 mins prior to substrate addition measured after 90 mins by P33-radiolabeled assay; type: protein-complex assay
Sequence of CDK6/cyclin D1 (P24385 whole entry): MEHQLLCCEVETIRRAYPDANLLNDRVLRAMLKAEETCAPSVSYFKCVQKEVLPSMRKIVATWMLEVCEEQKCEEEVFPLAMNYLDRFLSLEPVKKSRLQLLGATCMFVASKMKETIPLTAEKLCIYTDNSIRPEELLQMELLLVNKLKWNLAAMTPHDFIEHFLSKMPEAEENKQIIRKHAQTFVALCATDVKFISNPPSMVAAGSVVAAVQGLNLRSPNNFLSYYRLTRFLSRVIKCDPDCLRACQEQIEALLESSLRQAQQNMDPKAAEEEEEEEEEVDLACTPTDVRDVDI
Sequence of CDK6/cyclin D1 (Q00534 whole entry): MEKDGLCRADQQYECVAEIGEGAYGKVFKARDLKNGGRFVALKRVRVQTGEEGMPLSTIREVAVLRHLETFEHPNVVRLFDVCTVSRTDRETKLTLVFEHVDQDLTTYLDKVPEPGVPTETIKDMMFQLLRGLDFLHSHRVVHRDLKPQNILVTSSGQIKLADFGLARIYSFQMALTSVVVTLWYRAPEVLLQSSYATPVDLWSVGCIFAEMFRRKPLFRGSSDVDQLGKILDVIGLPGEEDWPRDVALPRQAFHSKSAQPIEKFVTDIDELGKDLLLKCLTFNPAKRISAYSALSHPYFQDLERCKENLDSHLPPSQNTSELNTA

[18] = target: Cyclin-dependent kinase 2 (Homo sapiens) (UniProt P24941); experiment: Inhibition of CDK2-mediated Rb phosphorylation at Ser 807/811 in human A673 cells at 0.25 uM after 24 hrs by immunoblotting analysis; type: cell-based
Method in brief: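 Asynchronously growing A-673 cells at ~70% confluence were exposed for 24 h to increasing concentrations, then lysed. 50 μg protein per lane on 10% SDS-PAGE, transferred to nitrocellulose. Phospho-Rb Ser807/811 antibody, with β-actin as loading control, detected with fluorescent secondary antibodies on an infrared scanner.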

Which results are given for `Nc1nc(Nc2ccc(S(N)(=O)=O)cc2)sc1C(=O)c1ccccc1[N+](=O)[O-]`?
IC50 (SK-ES1): 560 nM; IC50 (T47D): 500 nM; IC50 [1]: 1600 nM; inhibition [2]: 50%; inhibition [3]: 60%; inhibition [4]: 90%; IC50 [5]: 4 nM; inhibition [6]: 90%; IC50 (MDA-MB-231): 1500 nM; inhibition [7]: 75%; IC50 [8]: 20000 nM; inhibition [9]: 80%; IC50 (CDK9/Cyclin K): 13 nM; IC50 (U-266): 1800 nM; IC50 (CDK2/Cyclin A1): 1.8 nM; IC50 [10]: 2000 nM; IC50 [11]: > 1000 nM; inhibition [12]: 60%; inhibition [13]: 90%; inhibition [14]: 90%; IC50 (CDK3/Cyclin E): 38 nM; inhibition [15]: 80%; IC50 [16]: 9000 nM; IC50 (CDK2/Cyclin A2): 1.5 nM; IC50 (SK-UT-1): 1400 nM; IC50 (SW872): 6900 nM; inhibition [17]: 70%; IC50 (CDK6/cyclin D1): 6.6 nM; inhibition [18]: Active
